# Test results published in the RNAGym collection of RNA variant scans (doi:10.1126/science.aae0568).
# Variants at the floor of the assay were thinned out.
# B1: tRNA (parent)
# chain: GUUCCGUUGGCGUAAUGGUAACGCGUCUCCCUCCUAAGGAGAAGACUGCGGGUUCGAGUCCCGUACGGAACG
# Variants of: B1
# Assay: yeast fitness relative to wild type (ratio to wild type); higher = fitter; tRNA-Arg(CCU), competitive growth, 37 C, YPD
# Summary of the method: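 Amplicons of the tRNA-Arg(CCU) gene were sequenced, 100-nucleotide paired-end, from the start population and from each end population of a pooled yeast competition. The competition, in six parallel replicates, lasted 24 hours in YPD at 37°C. Fitness relative to wild type was calculated from changes in genotype frequencies. Genotypes had to have ≥ 100 starting reads, and estimates < 0.5 were set to 0.5.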
row,Variant,yeast fitness
1,GUUCCGUUGGCGUAAUGGUAACACGUCUCCCUCCUAAGGAGACGACUGCGGGUUCGAGACCCGUACGGAACG [G23A A43C U59A],0.639
2,GUUCCGUUGGCGUAAUGGUAAUGCGUCUCCCUCCUAAGGAGAAGACUGCGGGUUCGAGUUACGUACGGAACG [C22U C60U C61A],≤ 0.5
3,GUUCCGUUGGCGUAAUGGUAAUGCGUCUCCCUCCUAAGGAGAAGACUGCGGGUAUGAGUCCCGUACGGAACG [C22U U54A C55U],0.776
4,GUUCCGUUGGCGUAAUGGUAACACGUCUGCCGCGUGAGGAGAAGACUGCGGGUUCGAGUCCUGUACGGAACG [G23A C29G U32G C34G A36G C62U],≤ 0.5
5,GUUCCGUUGGCGUAAUGGUAAUGCGUCUCCCUCCUAAGGAGAAGACUGCGGGUUCGAGACGCGUACGGAACG [C22U U59A C61G],0.547
6,GUUCCGUUGGCGUAAUGGUAAUGCGUCUCCCUCCUAAGGAGAAGACUGCGGAUUCGAGUCUCGUACGGAACG [C22U G52A C61U],≤ 0.5
7,GUUCCGUUGGCGUAAUGGUAACACGUCUGCCUCCUAAGGAGAAGACUGCGGGUUCGGGUCCCGUAGGGAACG [G23A C29G A57G C66G],≤ 0.5
8,GUUCCGUUGGCGUAAUGGUAACACGUCUCCCUCCUAAGGAGAAGAUUGCGGGUUCGAGUCCCGUCCGGAACG [G23A C46U A65C],0.54
9,GUUCCGUUGGCGUAAUGGUAAUGCGUCUCCCUCCUAAGGAGAAGACUGCGGGUUCGAGUCCCAUACGGAACG [C22U G63A],0.81
10,GUUCCGUUGGCGUAAUGGUAACACGUCUCCCUCAUAAGGAGAUGACCGCGGGUUCGAGUCCGGUAAGGAACG [G23A C34A A43U U47C C62G C66A],0.689
11,GUUCCGUUGGCGUAAUGGUAAUGCGUCUCCCUCCUAAGGAGAAGAAUGCGGGUUCGACUCCCGUAUGGAACG [C22U C46A G58C C66U],≤ 0.5
12,GUUCCGUUGGCGUAAUGGUAAUGCGUCUCCCUCCUAAGGAGAAGACUGCGGGUUCGAGUCCGGUACGGUACG [C22U C62G A69U],0.586
13,GUUCCGUUGGCGUAAUGGUAACACGUCUCCCUCUUAAGGAGAUCACUGCGGGUUCGAGUUCCGUACGGAACG [G23A C34U A43U G44C C60U],≤ 0.5
14,GUUCCGUUGGCGUAAUGGUAAUGCGUCUCCCUCCUAAGGAGAAGACUGCGGAUUCGAGUUCCGUACGGAACG [C22U G52A C60U],0.598
15,GUUCCGUUGGCGUAAUGGUAACACGUCUCUCUCCUAAGGAGAAGACUGCGGGUUGGCGUCACGUACGGAACG [G23A C30U C55G A57C C61A],≤ 0.5
16,GUUCCGUUGGCGUAAUGGUAAUGCGUCUCCCUCCUAAGGAGAAGACUACGGGUUCGAGUCCCGUACGGCACG [C22U G48A A69C],0.741
17,GUUCCGUUGGCGUAAUGGUAACAGGUCUCCCUCCUAAGGUGAAGACUGCGGGUUCGAGUCCCGUUCGGAACG [G23A C24G A40U A65U],≤ 0.5
18,GUUCCGUUGGCGUAAUGGUAACACGUCUCCCUCCUAAGGAGAAGACUGAGGGUUCGAGCCCUGUUCGGACCG [G23A C49A U59C C62U A65U A70C],0.524
19,GUUCCGUUGGCGUAAUGGUAAUGCGUCGCCCACCUAAGGAGAAGACUGCGGGUUCGAGUCCCGUACGGAACG [C22U U28G U32A],≤ 0.5

row,Variant,yeast fitness
1,GUUCCGUUGGCGUAAUGGUAAUGCGUCUCCCUCCUAACGAGAAGAUUGCGGGUUCGAGUCCCGUAGGGAACG [C22U G38C C46U C66G],≤ 0.5
2,GUUCCGUUGGCGUAAUGGUAAUGCGUCUCCCUCCUAAGGAGAAGACUGCGGGUUCGAGUGCCGUACGGAACG [C22U C60G],0.688
3,GUUCCGUUGGCGUAAUGGUAACACGUCUCUCUACUAAGGAGAGGACUCCGGGUUCGGGUCCCGUACGGAACG [G23A C30U C33A A43G G48C A57G],≤ 0.5
4,GUUCCGUUGGCGUAAUGGUAAUGCGUCUCCCUCCUAAGGAGAAGACUACGGGUUCGAGUCCCGUUCGGAACG [C22U G48A A65U],0.773
5,GUUCCGUUGGCGUAAUGGUAACACGUCUCCCUCCUAAGGGAAAGUCUGCGCGUUCGAGUCCCGUACGGAACG [G23A A40G G41A A45U G51C],≤ 0.5
6,GUUCCGUUGGCGUAAUGGUAAUGCGUCUCCCUCCUAAGGAGAAGACUGCGAGUUCGAGUCCCGUACGGAACG [C22U G51A],0.804
7,GUUCCGUUGGCGUAAUGGUAACACGUCUCCCUCCUUAGCAGAAGACUGCGGGUUCGAGUCCCGUACGAAACG [G23A A36U G39C G68A],≤ 0.5
8,GUUCCGUUGGCGUAAUGGUAAUGCGUCUCCCUCUUAAGAAGAAAACUGCGGGUUCGACUCCCGUCCGGAACG [C22U C34U G39A G44A G58C A65C],≤ 0.5
9,GUUCCGUUGGCGUAAUGGUAACACGUCUCUCUCCCAAGGAGAAGACUCCGGGUUCGAGACCCGUAUGGAACG [G23A C30U U35C G48C U59A C66U],0.526
10,GUUCCGUUGGCGUAAUGGUAAUGCGUCUCCCUCCUAAGGAGAAGACUGCGGGUUCGAGCCCCGUACGGAACG [C22U U59C],0.778
11,GUUCCGUUGGCGUAAUGGUAACACGUCUCCCUGCUAAGGAGAAGACAGCGGGUUCGAGUCCCGUACGAAACG [G23A C33G U47A G68A],0.539
12,GUUCCGUUGGCGUAAUGGUAAUGCGUCUCCCUCCUAAGGAGAAGACUGUGGGUUCGAGUCCCGUACGGAACG [C22U C49U],0.816
13,GUUCCGUUGGCGUAAUGGUAAUGCGUCGCCCUCCUAAGGAGAAGGCUGCGGGUUCGAGUCCCGUACUGAACG [C22U U28G A45G G67U],≤ 0.5
14,GUUCCGUUGGCGUAAUGGUAAUGCGUCUCCCUCCUAAGGAGAAGACUGCGGGUUCGAGUCUCGUACGGAACG [C22U C61U],0.72
15,GUUCCGUUGGCGUAAUGGUAACACGUCUGCCUCCUAAGGAGAAGUCUGCGGGUUCGAGUCCUGUACGGAACG [G23A C29G A45U C62U],≤ 0.5
16,GUUCCGUUGGCGUAAUGGUAAUGCGUCUCCCUCCUAAGGAGAAGACUGCGGAUUAGAGUCCCGUACGGCACG [C22U G52A C55A A69C],≤ 0.5
17,GUUCCGUUGGCGUAAUGGUAAUGCGUCUCCCUCCUAAGGAGAAGAUUGCCGGUUUGUGUCCGGUACGGAUCG [C22U C46U G50C C55U A57U C62G A70U],≤ 0.5
18,GUUCCGUUGGCGUAAUGGUAACACGUCUCCCUCCUAAGGAGUAGACUGCGGGUUCGAGUCACGUACGGAACG [G23A A42U C61A],≤ 0.5
19,GUUCCGUUGGCGUAAUGGUAACACGUCUCCCUCCUAAGGAGAUGACUGCGGGUUCGAGUCCCGUUCGGAACG [G23A A43U A65U],≤ 0.5
